According to ChEMBL document CHEMBL1139543, “Antineoplastic agents. 445. Synthesis and evaluation of structural modifications of (Z)- and (E)-combretastatin A-41” (J Med Chem, 2005):
Values after ≈ are worked out from the molar mass of the structure shown.

Tests used:
DU-145 = experiment: Growth inhibition against human prostate cell line (DU-145); format: functional
BXPC-3 = experiment: Growth inhibition against human pancreas carcinoma cell line (BxPC-3); format: functional
SW-1736 = experiment: Growth inhibition against human thyroid cell line( SW 1736); format: functional
SK-N-SH = experiment: Growth inhibition against human neuroblastoma cell line (SK-N-SH); format: functional
Tubulin beta-1 chain = Tubulin beta-1 chain (Homo sapiens, UniProt Q9H4B7); experiment: Inhibition of tubulin polymerization upon incubation for 20 min at 30 degree C
Tubulin beta-1 chain, sequence (Q9H4B7 whole entry): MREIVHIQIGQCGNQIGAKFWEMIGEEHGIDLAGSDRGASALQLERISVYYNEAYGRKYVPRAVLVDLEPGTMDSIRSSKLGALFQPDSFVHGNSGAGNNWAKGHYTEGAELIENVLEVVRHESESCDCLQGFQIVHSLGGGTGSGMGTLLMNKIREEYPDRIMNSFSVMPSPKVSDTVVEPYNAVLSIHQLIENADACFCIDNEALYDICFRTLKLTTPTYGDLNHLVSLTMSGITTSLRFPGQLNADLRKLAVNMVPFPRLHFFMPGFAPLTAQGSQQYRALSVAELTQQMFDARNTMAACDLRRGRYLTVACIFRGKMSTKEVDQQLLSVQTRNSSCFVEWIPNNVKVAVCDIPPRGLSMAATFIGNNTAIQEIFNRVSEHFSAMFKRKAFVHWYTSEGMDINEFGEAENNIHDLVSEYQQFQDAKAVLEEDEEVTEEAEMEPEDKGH
Method in brief: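 Purified tubulin at 10 µM (1.0 mg/mL) in 0.8 M monosodium glutamate, pH 6.6, with 4% (v/v) DMSO and varying compound concentrations. Preincubated 15 min at 37 °C, chilled on ice, then GTP (0.4 mM) added. Warmed from 0 °C to 30 °C, and assembly followed 20 min by turbidity at 350 nm. IC50 interpolated; at least two determinations; SD reported.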

NCI-H460 = experiment: Growth inhibition against human lung-NSC NCI-H460 cell line; format: functional
FaDu = experiment: Growth inhibition against human pharynx FADU cell line; format: functional
P388 = experiment: Effective dose against murine P388 leukemia cell line; format: functional; settings: Mus musculus, read-out: ED50 (the source's name)
Staphylococcus aureus [1] = experiment: Minimum inhibitory concentration against Staphylococcus aureus was determined in the disk diffusion assay; value ranges from 25-50 ug/disk; format: functional
Micrococcus luteus [2] = experiment: Minimum inhibitory concentration against Micrococcus luteus was determined in the disk diffusion assay; value ranges from 12.5-25 ug/disk
Streptococcus pneumoniae = experiment: Minimum inhibitory concentration against Streptococcus pneumoniae was determined in the disk diffusion assay; value ranges from 50-100 ug/disk; format: functional
Candida albicans [3] = experiment: Minimum inhibitory concentration against Candida albicans was determined in the disk diffusion assay; value ranges from 25-50 ug/disk; format: functional
Method in brief: (§1)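 Disk diffusion on Sabouraud Dextrose Agar. MIC taken as the lowest drug amount giving a clear zone of growth inhibition.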

Neisseria gonorrhoeae [4] = experiment: Minimum inhibitory concentration against Neisseria gonorrhoeae was determined in the disk diffusion assay; value ranges from 50-100 ug/disk; format: functional
Candida albicans [5] = experiment: Minimum inhibitory concentration against Candida albicans was determined in the disk diffusion assay; value ranges from 50-100 ug/disk; format: functional; method in brief: as §1
Cryptococcus neoformans = experiment: Minimum inhibitory concentration against Cryptococcus neoformans was determined in the disk diffusion assay; value ranges from 6.25-12.5 ug/disk; format: functional
Neisseria gonorrhoeae [6] = experiment: Minimum inhibitory concentration against Neisseria gonorrhoeae was determined in the disk diffusion assay; value ranges from 12.5-25 ug/disk; format: functional
Micrococcus luteus [7] = experiment: Minimum inhibitory concentration against Micrococcus luteus was determined in the disk diffusion assay; format: functional
Enterococcus faecalis = experiment: Minimum inhibitory concentration against Enterococcus faecalis was determined in the disk diffusion assay value ranges from 50-100 ug/disk; format: functional
Micrococcus luteus [8] = experiment: Minimum inhibitory concentration against Micrococcus luteus was determined in the disk diffusion assay; value ranges from 12.5-25 ug/disk; format: functional
Staphylococcus aureus [9] = experiment: Minimum inhibitory concentration against Staphylococcus aureus was determined in the disk diffusion assay; value ranges from 50-100 ug/disk; format: functional

SMILES | GI50 (DU-145) [µg/mL] | GI50 (BXPC-3) [µg/mL] | GI50 (SW-1736) [µg/mL] | GI50 (SK-N-SH) [µg/mL] | IC50 (Tubulin beta-1 chain) [µM] | GI50 (NCI-H460) [µg/mL] | GI50 (FaDu) [µg/mL] | EC50 (P388) [µg/mL] | MIC (Staphylococcus aureus [1]) [ug/disk] | MIC (Micrococcus luteus [2]) [ug/disk] | MIC (Streptococcus pneumoniae) [ug/disk] | MIC (Candida albicans [3]) [ug/disk] | MIC (Neisseria gonorrhoeae [4]) [ug/disk] | MIC (Candida albicans [5]) [ug/disk] | MIC (Cryptococcus neoformans) [ug/disk] | MIC (Neisseria gonorrhoeae [6]) [ug/disk] | MIC (Micrococcus luteus [7]) [ug/disk] | MIC (Enterococcus faecalis) [ug/disk] | MIC (Micrococcus luteus [8]) [ug/disk] | MIC (Staphylococcus aureus [9]) [ug/disk]
COc1ccc(/C=C/c2cc(OC)c(OC)c(OC)c2)cc1Br | 0.46 (≈ 1.21 µM) | 0.34 (≈ 0.897 µM) | 10.8 (≈ 28.5 µM) | 0.4 (≈ 1.05 µM) | 31 | 0.36 (≈ 0.949 µM) | 11.4 (≈ 30.1 µM) | 3.08 (≈ 8.12 µM) |  |  |  |  |  |  |  |  |  |  |  | 
COc1ccc(/C=C\c2cc(OC)c(OC)c(OC)c2)cc1OCC[N+](C)(C)C.[I-] | 0.33 | 37.2 | 0.1 | 0.28 |  | 0.36 | 0.24 | 1.94 | 50 | 25 | 100 | 50 |  |  |  |  |  |  |  | 
COc1ccc(/C=C\c2cc(OC)c(OC)c(OC)c2)cc1OCCCl | 3.4 (≈ 8.97 µM) | 2.7 (≈ 7.13 µM) | 4.7 (≈ 12.4 µM) | 2 (≈ 5.28 µM) | > 40 | 3.7 (≈ 9.77 µM) | 4.6 (≈ 12.1 µM) | 2.9 (≈ 7.65 µM) |  |  |  |  |  |  |  |  |  |  |  | 
COc1ccc(/C=C\c2cc(OC)c(OC)c(OC)c2)cc1[N+](=O)[O-] | 0.047 (≈ 0.136 µM) | 0.029 (≈ 0.084 µM) | 0.0067 (≈ 0.0194 µM) | 0.014 (≈ 0.0405 µM) | 2.6 | 0.0038 (≈ 0.011 µM) | 0.047 (≈ 0.136 µM) | 2.4 (≈ 6.95 µM) |  |  |  |  |  |  |  |  |  |  |  | 
COc1ccc(/C=C\c2cc(OC)c(OC)c(OC)c2)cc1N(C)C | 0.11 (≈ 0.32 µM) | 0.015 (≈ 0.0437 µM) | 0.8 (≈ 2.33 µM) | 0.01 (≈ 0.0291 µM) |  | 0.4 (≈ 1.16 µM) | 0.09 (≈ 0.262 µM) | 0.9 (≈ 2.62 µM) |  |  |  |  |  |  |  |  |  |  |  | 
COc1ccc(/C=C\c2cc(OC)c(OC)c(OC)c2)cc1OCCCO | 0.43 (≈ 1.15 µM) | 0.26 (≈ 0.694 µM) | 0.38 (≈ 1.01 µM) | 0.18 (≈ 0.481 µM) | 6.5 | 0.37 (≈ 0.988 µM) | 0.63 (≈ 1.68 µM) | 0.63 (≈ 1.68 µM) |  |  |  |  | 100 |  |  |  |  |  |  | 
COc1ccc(/C=C\c2cc(OC)c(OC)c(OC)c2)cc1Br | 0.027 (≈ 0.0712 µM) | 0.007 (≈ 0.0185 µM) | 0.034 (≈ 0.0897 µM) | 0.002 (≈ 0.00527 µM) | 1.1 | 0.033 (≈ 0.087 µM) | 0.0058 (≈ 0.0153 µM) | 0.16 (≈ 0.422 µM) |  |  |  |  |  |  |  |  |  |  |  | 
COc1ccc(/C=C/c2cc(OC)c(OC)c(OC)c2)cc1OCCCO | 4.5 (≈ 12 µM) | > 10 | 11.6 (≈ 31 µM) | 8.1 (≈ 21.6 µM) |  | > 10 | 2.3 (≈ 6.14 µM) | 6.8 (≈ 18.2 µM) |  |  |  |  |  |  |  |  |  |  |  | 
COc1ccc(/C=C/c2cc(OC)c(OC)c(OC)c2)cc1[N+](=O)[O-] | > 10 | > 10 | 2.8 (≈ 8.11 µM) | 7.3 (≈ 21.1 µM) |  |  | 3.8 (≈ 11 µM) | > 10 |  |  |  |  |  |  |  |  |  |  |  | 
COc1ccc(/C=C\c2cc(OC)c(OC)c(OC)c2)cc1OC(=O)N(CCCl)CCCl | 0.31 (≈ 0.64 µM) | 2.8 (≈ 5.78 µM) | 0.72 (≈ 1.49 µM) | 0.14 (≈ 0.289 µM) | > 40 | 0.37 (≈ 0.764 µM) | 0.15 (≈ 0.31 µM) | 0.074 (≈ 0.153 µM) |  |  |  |  |  |  |  |  |  |  |  | 
COc1ccc(/C=C/c2cc(OC)c(O)c(OC)c2)cc1O | 6.3 (≈ 20.8 µM) | 5 (≈ 16.5 µM) | > 10 | 5.5 (≈ 18.2 µM) | 14 | 4.9 (≈ 16.2 µM) | 3.2 (≈ 10.6 µM) | 4.49 (≈ 14.9 µM) |  |  |  |  |  | 100 | 12.5 | 25 |  |  |  | 
COc1ccc(/C=C\c2cc(OC)c(OC)c(OC)c2)cc1OCCOS(C)(=O)=O | 0.59 (≈ 1.35 µM) | 2.7 (≈ 6.16 µM) | 1 (≈ 2.28 µM) | 3 (≈ 6.84 µM) | > 40 | 0.42 (≈ 0.958 µM) | 0.41 (≈ 0.935 µM) | 2.87 (≈ 6.55 µM) |  |  |  |  |  |  |  |  |  |  |  | 
COc1ccc(/C=C\c2cc(OC)c(OC)c(OC)c2)cc1N | 0.00033 (≈ 0.00105 µM) | 0.00043 (≈ 0.00136 µM) | 0.0008 (≈ 0.00254 µM) | 0.00023 (≈ 0.000729 µM) |  | 0.00033 (≈ 0.00105 µM) | 0.00053 (≈ 0.00168 µM) | > 0.01 |  |  |  |  |  |  |  |  |  |  |  | 
COc1ccc(/C=C\c2cc(OC)c(OC)c(OC)c2)cc1OCCO | 0.32 (≈ 0.888 µM) | 0.045 (≈ 0.125 µM) | 0.28 (≈ 0.777 µM) | 0.028 (≈ 0.0777 µM) | 2.8 | 0.14 (≈ 0.388 µM) | 0.069 (≈ 0.191 µM) | 0.195 (≈ 0.541 µM) |  |  |  |  | 100 |  |  |  |  |  |  | 
COc1ccc(/C=C\c2cc(OC)c(O)c(OC)c2)cc1O | 0.17 (≈ 0.562 µM) | > 4 | 3.4 (≈ 11.2 µM) | 0.19 (≈ 0.628 µM) |  | 0.74 (≈ 2.45 µM) | 0.23 (≈ 0.761 µM) | 0.25 (≈ 0.827 µM) |  |  |  |  |  |  |  | 25 |  |  |  | 
CCN(CC)CCOc1cc(/C=C\c2cc(OC)c(OC)c(OC)c2)ccc1OC.Cl | 3.4 | > 10 | 1.1 | 1.5 | > 40 | 3.3 | 1.1 | 0.255 | 50 |  |  |  | 100 |  |  |  | <6.25 | 100 |  | 
COc1ccc(/C=C\c2cc(OC)c(OC)c(OC)c2)cc1OCCN(C)C.Cl | 0.38 | > 10 | 0.64 | 0.21 | > 40 | 0.34 | 0.47 | 0.523 |  |  |  |  |  |  |  |  |  |  |  | 
COc1ccc(/C=C\c2cc(OC)c(OC)c(OC)c2)cc1OCCN1CCN(C)CC1.Cl.Cl | 4.1 | > 10 | > 10 | 2.8 | > 40 | 3.4 | 2.9 | 1.6 |  |  |  |  |  |  |  |  |  |  |  | 
COc1ccc(/C=C\c2cc(OC)c(OC)c(OC)c2)cc1OCCn1cccc1.Cl | 0.56 | 2.3 | 4.9 | 0.0064 | 20 | 0.0033 | 0.003 | 0.0232 |  |  |  |  |  |  |  |  |  |  |  | 
COc1ccc(/C=C\c2cc(OC)c(OC)c(OC)c2)cc1OCCN1CCOCC1.Cl | 0.4 | 2.9 | 0.97 | 0.22 | > 40 | 0.41 | 0.53 | 0.634 |  |  |  |  | 100 |  |  |  |  |  |  | 
COc1ccc(/C=C\c2cc(OC)c(OC)c(OC)c2)cc1OCCN1CCCCC1.Cl | 3.4 | > 10 | 5.1 | 1.6 | > 40 | 3.3 | 4.2 | 0.348 |  |  |  |  |  |  |  |  |  |  |  | 
COc1ccc(/C=C\c2cc(OC)c(OC)c(OC)c2)cc1OCCn1ccnc1.Cl | 1.5 | 0.82 | 1.5 | 0.31 | 7.6 | 0.56 | 0.67 | 19 |  |  |  |  | 100 |  |  |  |  |  | 25 | 
COc1ccc(/C=C\c2cc(OC)c(OC)c(OC)c2)cc1OCCN1CCCC1.Cl | 0.35 | 2 | 0.6 | 0.22 | > 40 | 0.34 | 0.49 | 0.421 |  |  |  |  |  |  |  |  |  |  | 25 | 100
COc1ccc(/C=C\c2cc(OC)c(OC)c(OC)c2)cc1O [COMBRETASTATIN A4] | 0.00076 (≈ 0.0024 µM) | > 0.1 | 0.00026 (≈ 0.000822 µM) | 0.00026 (≈ 0.000822 µM) |  | 0.00056 (≈ 0.00177 µM) | 0.00065 (≈ 0.00205 µM) | 0.0026 (≈ 0.00822 µM) |  |  |  |  |  |  |  |  |  |  |  | 
COc1ccc(/C=C\c2cc(OC)c(OC)c(OC)c2)cc1OP(=O)([O-])[O-].[Na+].[Na+] [FOSBRETABULIN DISODIUM] | 0.00072 | 0.23 | 0.00061 | 0.00025 |  | 0.00035 | 0.00045 | 0.0029 |  |  |  |  |  |  |  |  |  |  |  | 
